≈ marks a conversion by molar mass, not a printed value.
How the values were obtained:
[1] = test system: Human immunodeficiency virus 1; experiment: Antiviral activity against HIV1 3B infected in human H9 cells; type: functional, organism-based; settings: Human immunodeficiency virus 1, 3B
[2] = Therapeutic index, ratio of CC50 for human H9 cells to EC50 for HIV1 3B; type: cell-based; settings: read-out: TI
[3] = Therapeutic index, ratio of IC50 for human TZM-b1 cells to EC50 for HIV1 NL4-3; type: cell-based; settings: read-out: TI
Outline: (§1)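 Cytotoxicity was measured with the CytoTox-Glo kit following the manufacturer's instructions. Antiviral EC50 came from the single-round TZM-bl luciferase assay: 200 TCID50 virus, eight 4-fold sample dilutions, 48 h, and 50% RLU reduction versus virus control after background subtraction.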

[4] = Cytotoxicity against human TZM-b1 cells; type: cell-based
Outline: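 Cytotoxicity in TZM-bl cells read with the CytoTox-Glo luminescent assay, run according to the kit instructions.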

[5] = test system: Human immunodeficiency virus 1; experiment: Antiviral activity against wild type HIV1 NL4-3 in human TZM-b1 cells after 48 hrs by luciferase reporter gene assay; type: functional, organism-based; settings: Human immunodeficiency virus 1, NL4-3, TZM-b1, 48 h
Outline: (§2)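 Single-round infection of TZM-bl cells with 200 TCID50 virus mixed with test sample at eight 4-fold serial dilutions. Incubated 48 h, then luciferase reagent was added and luminescence read. IC50 is the concentration giving 50% reduction in RLU versus virus-control wells, after subtracting background RLU.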

[6] = test system: Human immunodeficiency virus 1; experiment: Antiviral activity against HIV1 RTMDR1 in human TZM-b1 cells after 48 hrs by luciferase reporter gene assay; type: functional, organism-based; settings: Human immunodeficiency virus 1, RTMDR1, TZM-b1, 48 h; outline: as §2
[7] = Therapeutic index, ratio of IC50 for human TZM-b1 cells to EC50 for HIV1 RTMDR1; type: cell-based; settings: read-out: TI; outline: as §1
[8] = test system: Human immunodeficiency virus 1; experiment: Antiviral activity against HIV1 infected in human H9 cells; type: functional, organism-based; settings: Human immunodeficiency virus 1, H9
[9] = Therapeutic index, ratio of CC50 for human H9 cells to EC50 for HIV1; type: cell-based; settings: read-out: TI
[10] = test system: Human immunodeficiency virus 1; experiment: Antiviral activity against HIV1 RTMDR1 in human MT4 cells; type: functional, organism-based; settings: Human immunodeficiency virus 1, RTMDR1, MT4
[11] = Therapeutic index, ratio of CC50 for human H9 cells to EC50 for HIV1 RTMDR1; type: cell-based; settings: read-out: TI
[12] = Solubility of the compound in water after 1 hr; type: physicochemical; settings: for solubility: HPLC grade water, 1 h
Outline: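 Excess solid compound was added to HPLC-grade water and sonicated in an ultrasonic bath at room temperature for 1 h. Undissolved solid was removed with a PTFE syringe filter. Dissolved concentration was quantified by HPLC on a C18 column (2.1 mm × 100 mm) at a flow rate of 200 μL/min.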

SMILES | EC50 [1] | selectivity ratio [2] | selectivity ratio [3] | IC50 [4] | EC50 [5] | EC50 [6] | selectivity ratio [7] | EC50 [8] | selectivity ratio [9] | EC50 [10] | selectivity ratio [11] | solubility [12] | solubility at 1 h ([12]; water)
Cc1cc(=O)oc2c3c(ccc12)OC(C)(C)[C@H](OC(=O)[C@@]12CC[C@@](C)(C(=O)O1)C2(C)C)[C@@H]3OC(=O)[C@@]12CC[C@@](C)(C(=O)O1)C2(C)C | 5.9 nM | 6660 |  |  |  |  |  |  |  |  |  |  | 
CCc1cc(=O)c2ccc3c(c2o1)[C@@H](OC(=O)[C@@]12CC[C@@](C)(C(=O)O1)C2(C)C)[C@@H](OC(=O)[C@@]12CC[C@@](C)(C(=O)O1)C2(C)C)C(C)(C)O3 |  |  | 94 | 6600 nM | 70 nM | 110 nM | 60 | 70 nM | 94 | 110 nM | 60 | < 0.9 µg/mL | 
CNc1c(C)oc2c3c(ccc2c1=O)OC(C)(C)[C@H](OC(=O)[C@@]12CC[C@@](C)(C(=O)O1)C2(C)C)[C@@H]3OC(=O)[C@@]12CC[C@@](C)(C(=O)O1)C2(C)C |  |  | > 200 | > 60000 nM | 300 nM | 450 nM | > 130 |  |  |  |  |  | 
Cc1oc2c3c(ccc2c(=O)c1Br)OC(C)(C)[C@H](OC(=O)[C@@]12CC[C@@](C)(C(=O)O1)C2(C)C)[C@@H]3OC(=O)[C@@]12CC[C@@](C)(C(=O)O1)C2(C)C |  |  | 14 | 7700 nM | 550 nM | 570 nM | 14 |  |  |  |  |  | 
Cc1cc(=O)c2c(C)cc3c(c2o1)[C@@H](OC(=O)[C@@]12CC[C@@](C)(C(=O)O1)C2(C)C)[C@@H](OC(=O)[C@@]12CC[C@@](C)(C(=O)O1)C2(C)C)C(C)(C)O3 |  |  | 420 | 15000 nM | 36 nM | 49 nM | 310 |  |  |  |  |  | 5.2 µg/mL (≈ 7.99 µM)
Cc1oc2c3c(cc(C)c2c(=O)c1Br)OC(C)(C)[C@H](OC(=O)[C@@]12CC[C@@](C)(C(=O)O1)C2(C)C)[C@@H]3OC(=O)[C@@]12CC[C@@](C)(C(=O)O1)C2(C)C |  |  | > 24 | > 14000 nM | 590 nM | 910 nM | > 15 |  |  |  |  |  | 
Cc1oc2c3c(c(Br)c(C)c2c(=O)c1Br)OC(C)(C)[C@H](OC(=O)[C@@]12CC[C@@](C)(C(=O)O1)C2(C)C)[C@@H]3OC(=O)[C@@]12CC[C@@](C)(C(=O)O1)C2(C)C |  |  | > 1.2 | > 12000 nM | 10000 nM | > 12000 nM |  |  |  |  |  |  | 
Cc1cc(=O)c2c(CBr)cc3c(c2o1)[C@@H](OC(=O)[C@@]12CC[C@@](C)(C(=O)O1)C2(C)C)[C@@H](OC(=O)[C@@]12CC[C@@](C)(C(=O)O1)C2(C)C)C(C)(C)O3 |  |  | 11 | 8900 nM | 810 nM | 1200 nM | 7.4 |  |  |  |  |  | 
CCc1cc(=O)c2c(C)cc3c(c2o1)[C@@H](OC(=O)[C@@]12CC[C@@](C)(C(=O)O1)C2(C)C)[C@@H](OC(=O)[C@@]12CC[C@@](C)(C(=O)O1)C2(C)C)C(C)(C)O3 |  |  | 110 | 11000 nM | 100 nM | 54 nM | 200 |  |  |  |  |  | 
CCc1cc(=O)c2c(CC)cc3c(c2o1)[C@@H](OC(=O)[C@@]12CC[C@@](C)(C(=O)O1)C2(C)C)[C@@H](OC(=O)[C@@]12CC[C@@](C)(C(=O)O1)C2(C)C)C(C)(C)O3 |  |  | > 120 | > 30000 nM | 250 nM | 340 nM |  |  |  |  |  |  | 
CC1(C)Oc2ccc3c(=O)cc(CBr)oc3c2[C@@H](OC(=O)[C@@]23CC[C@@](C)(C(=O)O2)C3(C)C)[C@H]1OC(=O)[C@@]12CC[C@@](C)(C(=O)O1)C2(C)C |  |  | 3 | 1700 nM | 550 nM | 560 nM | 3 |  |  |  |  |  | 
CC(Br)c1cc(=O)c2ccc3c(c2o1)[C@@H](OC(=O)[C@@]12CC[C@@](C)(C(=O)O1)C2(C)C)[C@@H](OC(=O)[C@@]12CC[C@@](C)(C(=O)O1)C2(C)C)C(C)(C)O3 (stereo partly drawn) |  |  |  | 3500 nM |  |  |  |  |  |  |  |  | 
CC(Br)(Br)c1cc(=O)c2ccc3c(c2o1)[C@@H](OC(=O)[C@@]12CC[C@@](C)(C(=O)O1)C2(C)C)[C@@H](OC(=O)[C@@]12CC[C@@](C)(C(=O)O1)C2(C)C)C(C)(C)O3 |  |  | 1.8 | 1800 nM | 1000 nM | 450 nM | 4 |  |  |  |  |  | 
CC1(C)Oc2ccc3c(=O)cc(CC#N)oc3c2[C@@H](OC(=O)[C@@]23CC[C@@](C)(C(=O)O2)C3(C)C)[C@H]1OC(=O)[C@@]12CC[C@@](C)(C(=O)O1)C2(C)C |  |  | 9.4 | 17000 nM | 1800 nM | 1400 nM | 12 |  |  |  |  |  | 
Cc1c(C#N)oc2c3c(ccc2c1=O)OC(C)(C)[C@H](OC(=O)[C@@]12CC[C@@](C)(C(=O)O1)C2(C)C)[C@@H]3OC(=O)[C@@]12CC[C@@](C)(C(=O)O1)C2(C)C |  |  | 290 | 40000 nM | 140 nM | 1900 nM | 21 |  |  |  |  |  | 
CNCc1cc(=O)c2ccc3c(c2o1)[C@@H](OC(=O)[C@@]12CC[C@@](C)(C(=O)O1)C2(C)C)[C@@H](OC(=O)[C@@]12CC[C@@](C)(C(=O)O1)C2(C)C)C(C)(C)O3 |  |  | > 100 | > 30000 nM | 290 nM | 690 nM | > 43 |  |  |  |  |  | 
CCc1oc2c3c(ccc2c(=O)c1Br)OC(C)(C)[C@H](OC(=O)[C@@]12CC[C@@](C)(C(=O)O1)C2(C)C)[C@@H]3OC(=O)[C@@]12CC[C@@](C)(C(=O)O1)C2(C)C |  |  | > 24 | > 27000 nM | 1100 nM | 990 nM | > 28 |  |  |  |  |  | 
Cc1oc2c3c(ccc2c(=O)c1I)OC(C)(C)[C@H](OC(=O)[C@@]12CC[C@@](C)(C(=O)O1)C2(C)C)[C@@H]3OC(=O)[C@@]12CC[C@@](C)(C(=O)O1)C2(C)C |  |  | 18 | 13000 nM | 730 nM | 1600 nM | 8 |  |  |  |  |  | 
CCc1oc2c3c(ccc2c(=O)c1C#N)OC(C)(C)[C@H](OC(=O)[C@@]12CC[C@@](C)(C(=O)O1)C2(C)C)[C@@H]3OC(=O)[C@@]12CC[C@@](C)(C(=O)O1)C2(C)C |  |  | > 54 | > 30000 nM | 550 nM | 790 nM | > 37 |  |  |  |  |  | 
Cc1oc2c3c(ccc2c(=O)c1N)OC(C)(C)[C@H](OC(=O)[C@@]12CC[C@@](C)(C(=O)O1)C2(C)C)[C@@H]3OC(=O)[C@@]12CC[C@@](C)(C(=O)O1)C2(C)C |  |  | 130 | 32000 nM | 250 nM | 470 nM | 68 |  |  |  |  |  | 
CCc1oc2c3c(ccc2c(=O)c1N)OC(C)(C)[C@H](OC(=O)[C@@]12CC[C@@](C)(C(=O)O1)C2(C)C)[C@@H]3OC(=O)[C@@]12CC[C@@](C)(C(=O)O1)C2(C)C |  |  | 190 | 23000 nM | 120 nM | 310 nM | 74 |  |  |  |  | 10.3 µg/mL (≈ 15.5 µM) | 
CCc1oc2c3c(ccc2c(=O)c1NC)OC(C)(C)[C@H](OC(=O)[C@@]12CC[C@@](C)(C(=O)O1)C2(C)C)[C@@H]3OC(=O)[C@@]12CC[C@@](C)(C(=O)O1)C2(C)C |  |  | 73 | 32000 nM | 440 nM | 1100 nM | 29 |  |  |  |  |  | 
CC1(C)Oc2ccc3c(=O)cc(CN4CCOCC4)oc3c2[C@@H](OC(=O)[C@@]23CC[C@@](C)(C(=O)O2)C3(C)C)[C@H]1OC(=O)[C@@]12CC[C@@](C)(C(=O)O1)C2(C)C |  |  | > 14 | > 28000 nM |  |  | > 6.3 |  |  |  |  |  | 
CN(C)CCCN1CCN(Cc2cc(=O)c3ccc4c(c3o2)[C@@H](OC(=O)[C@@]23CC[C@@](C)(C(=O)O2)C3(C)C)[C@@H](OC(=O)[C@@]23CC[C@@](C)(C(=O)O2)C3(C)C)C(C)(C)O4)CC1 |  |  |  | 17000 nM |  |  |  |  |  |  |  |  | 
CC1(C)Oc2ccc3c(=O)cc(CNCc4ccncc4)oc3c2[C@@H](OC(=O)[C@@]23CC[C@@](C)(C(=O)O2)C3(C)C)[C@H]1OC(=O)[C@@]12CC[C@@](C)(C(=O)O1)C2(C)C |  |  | > 1.3 | > 27000 nM | 21000 nM |  | > 1.3 |  |  |  |  |  | 
Cc1cc(=O)c2ccc3c(c2o1)[C@@H](OC(=O)[C@@]12CC[C@@](C)(C(=O)O1)C2(C)C)[C@@H](OC(=O)[C@@]12CC[C@@](C)(C(=O)O1)C2(C)C)C(C)(C)O3 |  |  | 110 | 11000 nM | 100 nM | 190 nM | 58 |  |  |  |  |  | 
CC1(C)Oc2ccc3ccc(=O)oc3c2[C@@H](OC(=O)C23CCC(C)(C(=O)O2)C3(C)C)[C@H]1OC(=O)C12CCC(C)(C(=O)O1)C2(C)C (stereo partly drawn) | 49 nM | 328 |  |  |  |  |  |  |  |  |  |  | 
